KCNQ1 inh – inhibitors of human KCNQ1 potassium channel; P51787; CHO-K1 KCNQ1, FluxOR thallium flux fluorescence; active compounds read high; B-score at 10 µM; hit rate 1.3% among 310,000;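 active = compounds whose thallium flux B-score, printed positive for inhibition, exceeds three library SD while starting fluorescence stays within three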;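 note: channel opened by potassium depolarization with thallium stimulus after 20 min compound exposure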
KCNQ1 pot – human KCNQ1 channel potentiation or activation; CHO-K1 KCNQ1, thallium flux FluxOR fluorescence; active compounds read high; P51787; hit rate 0.35% among 310,000; B-score at 10 µM;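 active = fluorescence ratio B-score, a plate-corrected score, at least three library SD, with initial intensity B-score within 5 SD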
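System: CHO-K1 cells stably expressing KCNQ1 / Medium: assay buffer for compound exposure, DMSO matched across wells / Reagent: thallium- and potassium-containing depolarizing buffer / Compound: one concentration, matched DMSO / Incubation: 20 min compound pretreatment at room temperature / Measured by: kinetic FluxOR fluorescence, 10 s baseline plus 110 s post-stimulus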
KCNK9 inh – human KCNK9 channel inhibition. HEK293 KCNK9, FluxOR thallium flux fluorescence; active compounds read low. B-score at 10 µM. hit rate 1.2% among 310,000. AID 488922;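 active = ratio B-score over 3 SD below the library mean, with starting fluorescence within 5 SD of its mean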;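 note: negative B-score means less thallium flux so channel inhibition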
Target sequence (Q9NPC2 whole entry, looked up): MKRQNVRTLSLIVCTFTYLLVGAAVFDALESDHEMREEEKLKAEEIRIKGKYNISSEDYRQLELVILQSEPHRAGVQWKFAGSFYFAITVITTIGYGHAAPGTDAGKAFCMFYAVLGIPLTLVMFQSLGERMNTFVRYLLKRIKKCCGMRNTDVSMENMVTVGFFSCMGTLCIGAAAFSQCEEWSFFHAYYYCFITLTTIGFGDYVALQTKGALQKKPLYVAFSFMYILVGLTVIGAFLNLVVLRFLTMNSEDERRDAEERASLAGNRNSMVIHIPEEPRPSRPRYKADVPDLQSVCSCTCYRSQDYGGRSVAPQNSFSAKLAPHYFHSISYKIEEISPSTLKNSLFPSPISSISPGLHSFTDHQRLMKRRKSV
Kir21 inh – inhibitors of mouse Kir2.1 inward-rectifier potassium channel; P35561; HEK293-Kir2.1, FluxOR thallium flux fluorescence; active compounds read low; B-score at 10 µM; hit rate 0.85% among 310,000; AID 1672;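 active = fluorescence ratio B-score at or below minus 3 SD of library scores, with starting-brightness B-score within 2 SD, cut at about -4.2 in these data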;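 note: channel flux triggered by added potassium and thallium sulfate stimulus; B-score of peak minus minimum fluorescence over baseline after thallium stimulus; more negative B-score means stronger Kir2.1 block with less thallium influx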
KCNK3 block – human KCNK3 channel inhibition, primary screen; hit rate 0.84% among 340,000; CHO-KCNK3 thallium flux, FluxOR fluorescence; active compounds read low; B-score at 10 µM; AID 602410;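 active = B-score under library mean minus 4 SD, starting fluorescence ratio at most library mean plus 5 SD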;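 note: more negative B-score means stronger inhibition of thallium flux through KCNK3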
Target sequence (O14649 whole entry, looked up): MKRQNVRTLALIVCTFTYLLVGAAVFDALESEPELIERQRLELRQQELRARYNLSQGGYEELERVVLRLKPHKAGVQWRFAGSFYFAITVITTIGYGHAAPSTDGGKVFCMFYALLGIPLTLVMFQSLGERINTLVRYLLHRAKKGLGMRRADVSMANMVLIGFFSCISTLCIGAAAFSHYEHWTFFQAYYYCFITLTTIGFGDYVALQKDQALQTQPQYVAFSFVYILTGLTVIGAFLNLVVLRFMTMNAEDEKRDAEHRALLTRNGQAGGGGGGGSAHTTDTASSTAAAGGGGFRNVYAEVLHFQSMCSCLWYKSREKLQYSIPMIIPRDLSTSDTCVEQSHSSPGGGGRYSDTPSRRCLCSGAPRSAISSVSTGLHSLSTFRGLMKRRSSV
hERG protect – hERG (human) protection from proarrhythmic block; Q12809; CHO-hERG, FluxOR thallium flux, dofetilide IC70 present; activation (rescue from dofetilide block), less the hit threshold, % at 10 µM; hit rate 0.51% among 310,000;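 active = activation above the mean of controls blocked by dofetilide plus 5 SD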;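 note: thallium influx through hERG after potassium depolarization seen as dye fluorescence rise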
KCNQ1 block val – confirmation of human KCNQ1 potassium channel inhibitors; hit rate 93% among 1,600; KCNQ1 cell line, FluxOR thallium flux fluorescence; shares compounds with KCNQ1 inh; inhibition, % at 10 µM;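 active = primary screen active, with duplicate mean exceeding buffer control mean plus 3 SD of buffer wells, cut at about 28% in these data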
CHO KCNQ1 ctr – activity in parental CHO cells lacking KCNQ1. AID 588366. fluorescence ratio (Tl flux) at 10 µM. shares compounds with KCNQ1 inh. parental CHO-K1, FluxOR thallium flux fluorescence ratio; active compounds read low; zero means no signal rise above baseline. hit rate 21% among 1,600;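 active = mean of duplicate thallium-flux fluorescence ratios in parental host cells more than 5 SD below the buffer control mean, cut at about 0.38 in these data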;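 note: ratio is peak minus minimum fluorescence divided by baseline fluorescence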
KCNQ1 APC inh – blocks human KCNQ1 current in automated patch clamp | AID 624120 | hit rate 20% among 490 | calls only at 10 µM | shares compounds with KCNQ1 inh | KCNQ1-CHO cells;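 active = KCNQ1 current drop exceeding 3 SD of negative control wells, seen in both duplicate runs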;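 note: steady state current during a 2 s step from -80 to +40 mV; negative values mean current inhibition and positive values mean potentiation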
KCNQ2 spec – selectivity of KCNQ1 inhibitors: inhibition of rat KCNQ2 channel. shares compounds with KCNQ1 inh. KCNQ2 cells, FluxOR thallium flux fluorescence. inhibition, % at 10 µM. hit rate 71% among 1,600. AID 651746;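 active = mean percent inhibition of the KCNQ2 thallium signal more than 5 SD above the buffer-only control wells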;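 note: KCNQ2 expressed in CHO cells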
KCNQ1 KCNE1 spec – selectivity of KCNQ1 inhibitors: inhibition of human KCNQ1/KCNE1 channel; shares compounds with KCNQ1 inh; KCNQ1/KCNE1 cells, FluxOR thallium flux fluorescence; inhibition, % at 10 µM; hit rate 77% among 1,600; AID 652147;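 active = mean percent inhibition of duplicate wells above the buffer-only control mean plus 3 SD of those controls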
KCNK9 inh conf – confirmation of human KCNK9 potassium channel inhibitors. shares compounds with KCNK9 inh. HEK293 KCNK9 cells, FluxOR thallium flux fluorescence. inhibition, % at 10 µM. hit rate 43% among 4,900;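 active = thallium signal inhibited by more than 5 SD of the compound-free buffer control wells, on both duplicate plates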
Kir2-1 spec – tests whether KCNK9 modulators also affect mouse Kir2.1; shares compounds with KCNK9 inh; Kir2.1 cells, FluxOR thallium flux fluorescence; inhibition, % at 10 µM; hit rate 4% among 4,900; AID 492993;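 active = thallium signal drop more than 5 SD beyond the mean of the no-compound control wells, seen in both duplicate plates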;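 note: signal is fluorescence rise after thallium addition divided by baseline fluorescence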
KCNK9 uninduced – second check of KCNK9 modulator effects in non-induced HEK293 cells | shares compounds with KCNK9 inh | FluxOR thallium flux | inhibition, % at 10 µM | hit rate 40% among 4,900;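 active = thallium signal drop beyond 5 SD of the untreated control mean, on both duplicate plates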
Hits are given with their value; – = inactive; · = not tested or not shown; + = active, no number. An excerpt weighted towards active compounds, which were near 3.8% of everything screened.

SMILES | KCNQ1 inh | KCNQ1 pot | KCNK9 inh | Kir21 inh | KCNK3 block | hERG protect | KCNQ1 block val | CHO KCNQ1 ctr | KCNQ2 spec | KCNQ1 KCNE1 spec | KCNK9 inh conf | Kir2-1 spec | KCNK9 uninduced | others
CCN(CC(=O)Nc1cc(S(=O)(=O)N2CCCCC2)ccc1Cl)Cc1ccccc1 | 11 | – | – | – | – | – | 86 | – | 104% | 136% | – | – | –
CC(=O)Nc1ccccc1OCC(=O)c1cc(C)n(Cc2cccs2)c1C | 7 | – | – | – | -9.43 | – | 110.0 | – | 99.0% | 38.5% | · | · | ·
Cn1ncc(Cl)c1C(=O)N1CCN(c2ccc(Cl)c(Cl)c2)CC1 | 12 | – | -10 | – | – | – | 120 | – | 98% | 87% | 42% | – | 26% | KCNQ1 APC inh=–
Cc1cc(C)n(-c2nc(SCCN(C)C)c3c4c(sc3n2)CCCC4)n1 | 14 | – | -9.8 | -8 | – | – | 88 | – | 109% | 112% | 44% | 44% | 28%
CCN(CC)S(=O)(=O)c1ccc(C)c(NC(=S)Nc2cccc(S(=O)(=O)N3CCCCCC3)c2)c1 | 6 | – | – | – | – | – | 86 | – | 87% | 89% | – | – | –
Cc1cc(C)c(S(=O)(=O)N2CCC(C(=O)NCc3ccc(Cl)cc3Cl)CC2)c(C)c1 | – | – | – | – | – | – | · | · | · | · | – | – | –
CCn1nc(C)cc1-c1nnc(SCC(=O)Nc2ccccc2)n1CCCOC | – | – | – | – | – | – | · | · | · | · | · | · | ·
COc1ccc(NC(=O)C2CCN(S(C)(=O)=O)CC2)cc1 | – | – | – | – | – | – | · | · | · | · | · | · | ·
CN(C)CCCN1C(=O)c2cccc3c(Br)ccc(c23)C1=O | – | – | – | – | – | – | · | · | · | · | · | · | ·
Nc1c(C(=O)c2ccccc2)sc2nsc(SCCN3CCCC3)c12 | 8 | – | – | – | – | – | 108 | 0.21 | – | 144% | 45% | 36% | 73%
O=C(/C=C/c1cc[n+](CC(=O)c2ccc3cccc4c3c2CC4)cc1)c1ccc2cccc3c2c1CC3 | – | – | – | – | – | – | · | · | · | · | · | · | ·
Cc1ccccc1Nc1nc(NCc2ccco2)c2ccccc2n1 | 14 | – | -12 | -13 | -14 | – | 162 | 0.37 | 115% | + | 54% | 85% | 40%
CCOC(=O)c1cnc2ccc(OCC)cc2c1N(C)Cc1ccccc1 | 6 | – | – | – | – | – | 148 | 0.34 | 154% | 198% | – | – | 23%
O=C(N/N=C/c1ccsc1)c1c[nH]c2ccccc12 | – | – | – | – | – | – | · | · | · | · | · | · | ·
CC1(C)C2([N+](=O)[O-])CN3CC1([N+](=O)[O-])CN(C2)C3C(O)C(O)C(O)CO (stereo not given) | – | – | – | – | – | – | · | · | · | · | · | · | ·
CC(C)CC(=O)Nc1cccc(-c2csc(-c3ccccc3)n2)c1 | 18 | – | -14 | – | – | – | 148 | 0.35 | – | + | 67% | – | 32%
CCOC(=O)C1=C(C)NC(=O)NC1c1c(C)nn(-c2ccccc2)c1Cl (stereo not given) | – | – | – | – | – | – | · | · | · | · | · | · | ·
O=C(OCC(=O)N(C1CCCCC1)C1CCCCC1)c1ccccc1O | 7 | – | -9.4 | – | – | – | 116 | – | 124% | 179% | 37% | – | 24% | KCNQ1 APC inh=+
O=C(Nc1cccc(Cl)c1)Nc1cc(S(=O)(=O)N2CCCCC2)ccc1Cl | 8 | – | – | – | – | – | 104 | – | 67% | 105% | – | – | –
COc1ccc(C(=O)C2CCCN(C(=O)c3ccc(C(C)=O)s3)C2)c(C)c1 (stereo not given) | – | – | – | – | – | – | · | · | · | · | – | – | –
CC(C)Cn1c2c(c(O)c(C(=O)Nc3nccs3)c1=O)CCCC2 | 7 | – | -8.3 | – | – | – | 100 | – | 112% | 166% | 44% | – | 27% | KCNQ1 APC inh=–
Clc1ccc(CO/N=C/c2c(-c3ccccc3)nc3n2CCS3)c(Cl)c1 | – | – | -9.7 | – | – | – | · | · | · | · | – | – | 28%
CCOCCCNCc1ccc(OC)cc1 | – | – | – | – | – | – | · | · | · | · | · | · | ·
CC(C)c1cc(C(=O)N2CCCC(C(=O)c3ccc4ccccc4c3)C2)on1 (stereo not given) | 6 | – | – | – | – | – | – | – | 91% | 35% | – | – | –
CCCCCCCCCn1c2c(c(=N)c3c1CCC3)CCC2 | 10 | – | -15.6 | -15.2 | -18.7 | – | · | · | · | · | 62.0% | 87.0% | 42.5%
SMILES | KCNQ1 inh | KCNQ1 pot | KCNK9 inh | Kir21 inh | KCNK3 block | hERG protect | KCNQ1 block val | CHO KCNQ1 ctr | KCNQ2 spec | KCNQ1 KCNE1 spec | KCNK9 inh conf | Kir2-1 spec | KCNK9 uninduced | others
CCS(=O)(=O)c1ccc2oc(Nc3cccc(OC)c3)nc2c1 | – | – | – | – | – | – | · | · | · | · | · | · | ·
O=C1CCCc2oc3c(cc(NS(=O)(=O)c4ccc5c6c(cccc46)C(=O)N5)c4ccccc43)c21 | – | – | – | – | – | – | · | · | · | · | · | · | ·
O=C(CSCc1cnn(-c2ccccc2)c1-n1cccc1)NCc1cccs1 | 7 | – | – | -6.3 | – | – | 64 | – | – | 102% | – | – | –
O=S(=O)(O)c1ccc(N=Nc2ccccc2)cc1 | – | – | – | – | – | – | · | · | · | · | · | · | ·
COc1ccc(NC(=O)COC(=O)CNS(=O)(=O)/C=C/c2ccccc2)cc1OC | · | · | · | · | – | · | · | · | · | · | · | · | ·
Cc1csc(NC(=O)c2c(O)c3c(n(CC(C)C)c2=O)CCCC3)n1 | 10 | – | -14 | – | -9.8 | – | 104 | – | 108% | 90% | 55% | – | 35% | KCNQ1 APC inh=–
O=C(CCC(=O)c1ccc(Oc2ccccc2)cc1)Nc1ccc(Cl)cc1Cl | – | – | – | – | – | – | · | · | · | · | – | – | –
Clc1ccc(-c2cc3ccccc3nc2N2CCOCC2)cc1 | 11 | – | – | – | – | – | 130 | – | 98% | 182% | – | – | 28%
